The species named for assay [1] is Mus musculus. Description: Percentage inhibition of contraction height in mouse vas deferens (MVD) at 1 uM. The format is functional.
Assay [2] deals with T1, Kappa-type opioid receptor (Cavia porcellus, UniProt P41144). Description: Antagonist activity of compound on U50,488H stimulated [35S]GTP-gamma-S binding to opioid receptor kappa 1. It counts as functional. (In general: Binding of GTPγS marks nucleotide exchange on a G protein.)
For assay [3], the species on record is Cavia porcellus. The assay can be described thus: Antagonist activity of compound in GPI/LMMP tested with PL-017. It counts as functional. The essentials:
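Guinea pig ileum longitudinal muscle/myenteric plexus preparation. Antagonism is measured against the μ agonist PL-017 and expressed as Ke (nM). Agonist activity is recorded separately as percent inhibition of contraction height at a single stated concentration.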

The target of assay [4] is T1, Kappa-type opioid receptor. Description: Displacement of [3H]U-69593 at opioid receptor kappa 1.
In assay [5] the target is T2, Delta-type opioid receptor (Mus musculus, UniProt P32300). The assay can be described thus: Displacement of [3H]DADLE at delta-opioid receptor. (In a radioligand displacement assay an active substance lowers the binding of a labelled ligand.)
Assay [6] concerns the target T2, Delta-type opioid receptor. Description: Antagonist activity of compound on agonist stimulated [35S]GTP-gamma-S binding on delta-opioid receptor. The format is functional.
For assay [7], the species on record is Mus musculus. Description: Antagonist activity of compound in mouse vas deferens tested with DPDPE. It counts as functional. The procedure, abridged:
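Isolated mouse vas deferens. Antagonism is measured against the δ agonist DPDPE and expressed as Ke (nM). Agonist activity is recorded separately as percent inhibition of contraction height at a single stated concentration.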

The species entered for assay [8] is Cavia porcellus. Description: Percentage inhibition of contraction height in guinea pig ileum longitudinal muscle myenteric plexus (GPI/LMMP) 1 uM. The format is functional. The essentials:
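Agonist effect read in isolated guinea pig ileum longitudinal muscle/myenteric plexus preparation as percent inhibition of contraction height, at one test concentration.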

The target of assay [9] is T3, Mu-type opioid receptor (Rattus norvegicus, UniProt P33535). Description: Displacement of [3H]DAMGO at mu-opioid receptor.
Assay [10] addresses T3, Mu-type opioid receptor. Description: Antagonist activity of compound on agonist stimulated [35S]GTP-gamma-S binding on mu-opioid receptor. The format is functional.
Assay [11] is filed under the species Mus musculus. The assay can be described thus: Percentage inhibition of contraction height in mouse vas deferens (MVD) at 100 nM. The format is functional. The procedure, abridged: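 Agonist effect read in isolated mouse vas deferens preparation as percent inhibition of contraction height, at one test concentration.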
Assay [12] has as its target T2, Delta-type opioid receptor. The assay can be described thus: Antagonist activity of compound on SNC 80 stimulated [35S]GTP-gamma-S binding to delta-opioid receptor. It counts as functional.
Assay [13] deals with T3, Mu-type opioid receptor. Description: Antagonist activity of compound on DAMGO stimulated [35S]GTP-gamma-S binding to mu-opioid receptor. It counts as functional.

Experimental findings from ChEMBL document CHEMBL1134413, “Effect of N-alkyl and N-alkenyl substituents in noroxymorphindole, 17-substituted-6,7-dehydro-4,5alpha-epoxy-3,14-dihydroxy-6,7:2',3'-indolomorphinans, on opioid receptor affinity, selectivity, and efficacy” (J Med Chem, 2001) are described below.

T3 sequence (P33535 whole entry): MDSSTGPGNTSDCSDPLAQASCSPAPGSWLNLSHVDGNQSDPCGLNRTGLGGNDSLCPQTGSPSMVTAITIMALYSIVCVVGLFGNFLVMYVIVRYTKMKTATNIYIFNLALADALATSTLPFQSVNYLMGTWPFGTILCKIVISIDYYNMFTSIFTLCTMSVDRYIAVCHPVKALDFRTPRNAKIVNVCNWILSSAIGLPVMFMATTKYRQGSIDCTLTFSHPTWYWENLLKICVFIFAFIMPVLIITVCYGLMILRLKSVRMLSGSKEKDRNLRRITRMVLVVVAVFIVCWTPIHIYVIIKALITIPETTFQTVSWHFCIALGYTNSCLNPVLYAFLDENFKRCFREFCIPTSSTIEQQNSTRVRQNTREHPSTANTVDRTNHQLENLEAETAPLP
T2 sequence (P32300 whole entry): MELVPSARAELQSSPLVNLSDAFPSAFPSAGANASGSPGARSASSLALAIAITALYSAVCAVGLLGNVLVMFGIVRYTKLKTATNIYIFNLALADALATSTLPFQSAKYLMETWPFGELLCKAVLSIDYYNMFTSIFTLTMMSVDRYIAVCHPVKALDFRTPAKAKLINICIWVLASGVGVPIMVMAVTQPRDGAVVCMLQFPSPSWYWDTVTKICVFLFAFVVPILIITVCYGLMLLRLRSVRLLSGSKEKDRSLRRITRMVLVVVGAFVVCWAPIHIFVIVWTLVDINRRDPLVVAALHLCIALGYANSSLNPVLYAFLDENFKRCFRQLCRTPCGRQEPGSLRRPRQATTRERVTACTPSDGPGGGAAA
T1 sequence (P41144 whole entry): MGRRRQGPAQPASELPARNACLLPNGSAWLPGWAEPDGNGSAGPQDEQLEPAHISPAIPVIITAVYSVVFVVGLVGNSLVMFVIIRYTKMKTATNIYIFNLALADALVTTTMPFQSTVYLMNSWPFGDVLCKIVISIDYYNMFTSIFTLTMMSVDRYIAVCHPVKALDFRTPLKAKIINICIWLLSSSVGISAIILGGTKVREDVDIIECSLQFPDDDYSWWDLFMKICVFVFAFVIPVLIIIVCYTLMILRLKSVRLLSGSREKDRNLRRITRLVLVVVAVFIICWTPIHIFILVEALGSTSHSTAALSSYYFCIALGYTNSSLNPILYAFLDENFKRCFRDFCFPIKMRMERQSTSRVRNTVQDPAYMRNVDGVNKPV

A word on the inhibition: it is the drop in the measured response relative to a control, in per cent. A higher inhibition goes with a response far below the control. A word on the Ki: it is a measure of affinity in units of concentration, obtained from inhibition or displacement. A high value points to weaker binding. In general, Inhibition refers to the change of the read-out against control, counted positive when it falls. The low end stands for a weak effect, the high end for a strong effect. For `Cl.Oc1ccc2c3c1O[C@H]1c4[nH]c5ccccc5c4C[C@@]4(O)[C@@H](C2)N(CC2CC2)CC[C@]314` [NALTRINDOLE HYDROCHLORIDE], the inhibition at 1 µM in assay [1] amounted to 16%. Moreover, the inhibition constant (Ki) in assay [2] amounted to 4.7 nM; in [4], 30 nM; in [5] it was 0.22 nM; in assay [6] it was 0.03 nM. Further, the results for the Ke in [3] and in assay [7] were 43 nM and 0.49 nM, respectively. Moreover, in [8], the Inhibition came out at 18%.
For `CCCN1CC[C@]23c4c5ccc(O)c4O[C@H]2c2[nH]c4ccccc4c2C[C@@]3(O)[C@H]1C5`, the Ki in assay [4] was determined as 380 nM; in assay [5] it was 2 nM.
As to `CCCCCN1CC[C@]23c4c5ccc(O)c4O[C@H]2c2[nH]c4ccccc4c2C[C@@]3(O)[C@H]1C5`, the Ki in assay [9] came out at 2800 nM; in [4], 2000 nM; in assay [5], 16 nM.
For `CCCCN1CC[C@]23c4c5ccc(O)c4O[C@H]2c2[nH]c4ccccc4c2C[C@@]3(O)[C@H]1C5` the same measures were 1300 nM, 900 nM and 8.4 nM.
On to `C/C=C/CN1CC[C@]23c4c5ccc(O)c4O[C@H]2c2[nH]c4ccccc4c2C[C@@]3(O)[C@H]1C5`, for which the Ki is 118 nM in assay [2]; 30 nM in assay [10]; 1200 nM in [9]; 960 nM in [4]; 7.4 nM in assay [5]; 0.68 nM in assay [6]. For the same compound, the Ke in assay [3] was 5500 nM; in assay [7] it was 26 nM. Moreover, 0.1 µM produced 12% inhibition in assay [11]. The Inhibition in [8] is listed as 22%.
Consider `CCN1CC[C@]23c4c5ccc(O)c4O[C@H]2c2[nH]c4ccccc4c2C[C@@]3(O)[C@H]1C5`, for which the Ki is over 1000 nM in assay [2]; 3.2 nM in [12]; 2500 nM in [9]; 3000 nM in [4]; 5 nM in assay [5]; 290 nM in assay [13]. For the same compound, the Ke in [3] is 96 nM; in [7] it was 9.6 nM. The compound further came in with an inhibition at 0.1 µM in [11] of 9%. The compound also gave an Inhibition in assay [8] of 1.2%.
Regarding `CC(C)CN1CC[C@]23c4c5ccc(O)c4O[C@H]2c2[nH]c4ccccc4c2C[C@@]3(O)[C@H]1C5`, the inhibition constant Ki worked out at 2600 nM in assay [9], 650 nM in assay [4] and 3.8 nM in assay [5].
For `CCCCCCCN1CC[C@]23c4c5ccc(O)c4O[C@H]2c2[nH]c4ccccc4c2C[C@@]3(O)[C@H]1C5`, the values for the Ki in [9], in [4] and in assay [5] were 4600 nM, over 7000 nM and 79 nM, respectively.
For `CC(C)=CCN1CC[C@]23c4c5ccc(O)c4O[C@H]2c2[nH]c4ccccc4c2C[C@@]3(O)[C@H]1C5`, in that order: 2800 nM, 3200 nM and 25 nM.
For `CCCCCCN1CC[C@]23c4c5ccc(O)c4O[C@H]2c2[nH]c4ccccc4c2C[C@@]3(O)[C@H]1C5`, in that order: 4600 nM, 3100 nM and 26 nM.
For `CC(C)CCN1CC[C@]23c4c5ccc(O)c4O[C@H]2c2[nH]c4ccccc4c2C[C@@]3(O)[C@H]1C5`, in that order: 1300 nM, 670 nM and 4.8 nM.
Take `CN1CC[C@]23c4c5ccc(O)c4O[C@H]2c2[nH]c4ccccc4c2C[C@@]3(O)[C@H]1C5` [OXYMORPHINDOLE]: in assay [9], the Ki was 66 nM.
Consider `CC(C)N1CC[C@]23c4c5ccc(O)c4O[C@H]2c2[nH]c4ccccc4c2C[C@@]3(O)[C@H]1C5`, for which the Ki in assay [9] is over 6600 nM; in assay [4], 6200 nM; in assay [5] it was 33 nM.
